Source: PubChem BioAssay AID720661 (The Scripps Research Institute Molecular Screening Center, 2013)
Calls of active or inactive are those of the source.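 How the source made its calls: active means EC50 of 10 µM or lower; inactive means EC50 above 10 µM.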

What follows are molecules tested on 293 cells GAL4-VP16 luciferase reporter, luminescence (assay: GAL4-VP16 luciferase reporter activators, dose response, counter-screen for BRM (SMARCA2) activator project, cell-based, luminescence, late stage (AID 720661)).
In short: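 Schedule: 24 h compound treatment, 37 °C | Material: 293 cells carrying GAL4-VP16 and pGL4.31 reporter | Measured by: Luminescence with One-Glo luciferase reagent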
For `Cc1nc(NC(=O)c2cccc(Br)c2)sc1C`, the EC50 was > 91.2 µM (inactive).
With `COc1ccc(-c2nc(C#N)c(NC3CC3)o2)cc1` the EC50 was > 91.2 µM (inactive).
In the case of `Clc1ccc(Cc2nc(-c3ccccc3)cs2)cc1`, the EC50 is reported as > 91.2 µM (inactive).
With `Oc1ccccc1OCc1nc2ccccc2s1` the EC50 was > 91.2 µM (inactive).
`Cc1cc(C)c2nc(NC(=O)C(C)C)sc2c1` was tested, and the EC50 was > 91.2 µM (inactive).
In the case of `Cc1ccc(Nc2nc(-c3ccccc3)c(C)s2)cc1`, the EC50 is reported as > 91.2 µM (inactive).
`O=C(NCC1(c2nc(-c3ccccc3)cs2)CCOCC1)c1cccc(-c2noc(C(F)(F)F)n2)c1` was tested, and the EC50 was > 91.2 µM (inactive).
